Source: PubChem BioAssay
Shown are actives, neighbours in structure and some others; about 3.5% of the full set was active somewhere.
MrgX1 antag: human MrgX1 receptor antagonism, primary screen; AID 588676; B-score at 10 µM; 310,000 tested, 1.3% active; MRGX1-HEK293 calcium flux, Fluo-4, BAM8-22 antagonism; stronger effect = lower value; Q96LB2;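 active = calcium-response B-score plate-corrected more than 3 library SD below zero, starting fluorescence within 5 deviations, no agonist response on first addition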;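 note: peak minus trough fluorescence over baseline after final BAM8-22 challenge near maximal dose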
RGS4 inh: inhibitors of human RGS4; P49798; B-score at 10 µM; HEK293 M3R/RGS4 inducible, Fluo-4 calcium flux; stronger effect = higher value; triggered by carbachol at its EC20; 310,000 tested, 0.45% active;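 active = B-score, a plate-corrected calcium signal, over three deviations above library mean, with baseline fluorescence within five deviations of library mean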;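 note: RGS4 expression induced by doxycycline in cells with stable M3 receptor; B-score is computed from the integrated fluorescence ratio over baseline after carbachol; higher B-score means a larger calcium signal and so more RGS4 inhibition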
Target sequence (P49798 whole entry, looked up): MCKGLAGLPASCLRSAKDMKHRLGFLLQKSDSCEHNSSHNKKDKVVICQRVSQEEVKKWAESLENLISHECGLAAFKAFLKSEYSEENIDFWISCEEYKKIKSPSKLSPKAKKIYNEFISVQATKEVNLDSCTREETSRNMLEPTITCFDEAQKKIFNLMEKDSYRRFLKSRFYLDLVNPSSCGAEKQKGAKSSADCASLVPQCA
RGS4 act: RGS4 potentiation or activation | HEK293 M3R/inducible RGS4, carbachol calcium flux Fluo4; stronger effect = lower value | B-score at 10 µM | 310,000 tested, 0.92% active | AID 463111;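 active = B-score of the integrated calcium signal more than 4 SD below the library mean, with starting fluorescence not abnormally high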;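 note: negative B-score means reduced calcium response which marks RGS4 activation or potentiation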
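Material: M3R-expressing HEK293 line, RGS4 induced by doxycycline | Schedule: Overnight RGS4 induction, 30 min dye load 37 °C, 20 min compound RT | Measured by: Fluo4 fluorescence kinetic imaging of calcium | Read-out: Integrated calcium ratio converted to B score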
MrgX1 allo act: human MrgX1 positive allosteric modulation, primary screen. Q96LB2. MrgX1-HEK293, Fluo-4 calcium flux, FDSS; stronger effect = higher value. B-score at 10 µM. 310,000 tested, 0.63% active;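 active = plate-corrected calcium response at least 3 library SD above typical, normal starting fluorescence, not activating the receptor alone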;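 note: compound read alongside a low EC10 to EC30 dose of BAM8-22 agonist; peak minus trough fluorescence over baseline measured at the second addition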
MrgX1 ag: activates human MrgX1 receptor signaling; Q96LB2; 310,000 tested, 0.44% active; MrgX1-HEK293 cells, Fluo-4 calcium fluorescence, agonist mode; stronger effect = higher value; B-score at 10 µM;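 active = calcium response B-score plate-corrected fluorescence ratio at least 3 library SD, with starting fluorescence B-score inside 5 SD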
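System: HEK293 cells stably expressing human MrgX1 receptor; Dosing: test compound in the initial addition of three; Schedule: overnight plating, then 30 min 37 °C plus 30 min room-temperature dye loading; Detection: kinetic calcium dye fluorescence, Fluo-4 NW; Controls: per-plate positive and negative controls for Z′ factor.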
An asterisk follows results filed as active; i = inactive; nt = no result shown.

SMILES | MrgX1 antag | RGS4 inh | RGS4 act | MrgX1 allo act | MrgX1 ag
Cc1cc(OC(C)C(=O)NCCCN2CCOCC2)ccc1Cl (stereo not given) | i | i | i | i | i
Cc1ccc(N(C(=O)Cc2cccs2)C(C(=O)NC2CCCCC2)c2ccccn2)cc1C (stereo not given) | i | i | i | 10* | i
O=C(NCCc1cccnc1)C1CCC(=O)N(CCc2cccc(F)c2)C1 (stereo not given) | i | i | i | i | i
O=[N+]([O-])c1ccccc1S(=O)(=O)Nc1cccc(-c2ccc3nncn3n2)c1 | i | i | i | i | 26.7*
CCOC(=O)CNC(=O)C1CCN(S(=O)(=O)c2ccc(-c3nn[nH]n3)cc2)CC1 | i | i | i | i | i
CCc1nnc(NS(=O)(=O)c2ccc(NC(=S)NC(=O)/C=C/c3ccc(C(C)C)cc3)cc2)s1 | i | i | -9.67* | i | i
C=C(C)CNC(=S)N/N=C(\C)c1ccc(Cl)s1 | -6.07* | i | i | i | i
CCCCCCCC(=O)NNC(=O)Cc1ccccc1 | -6.9* | i | i | i | i
CC(C)NC(=O)c1cnc(Sc2ncc(C(F)(F)F)cc2Cl)n1C | i | i | -7.59* | i | i
CCOC(=O)C1=C(C)NC(=O)NC1c1ccc(-c2ccc(Cl)cc2)o1 (stereo not given) | i | i | i | i | i
CC1C/C(=C/c2ccco2)C(=O)/C(=C/c2ccco2)C1 (stereo not given) | i | 6.56* | i | i | i
CCN(CC)S(=O)(=O)c1cc(NC(=O)CNc2cccc(S(=O)(=O)N3CCCC3)c2)ccc1C | i | i | i | i | i
Cc1c(/C=N/NC(=O)c2ccccc2O)c2ccccn2c1C(=O)c1ccc(F)cc1 | -7.13* | i | i | i | i
CC1(C)Cc2c(cnn2-c2ccc(F)cc2)C(NC(=O)c2ccc(=O)oc2)C1 (stereo not given) | i | i | i | i | i
O=C(CSc1nccn1Cc1ccccc1)NC1CCCC1 | i | i | i | i | i
O=Nc1c(-c2ccccc2)cc2ccccn12 | i | i | i | i | i
O=C(COC(=O)c1cccc(S(=O)(=O)Nc2ccc(F)cc2)c1)NCCN1C(=O)CSC1=O | i | i | i | i | i
COC(=O)c1cnn(-c2ccccc2)c1N | i | i | i | i | i
O=C(NCC1CCCO1)/C(=C\c1cccc([N+](=O)[O-])c1)NC(=O)c1ccccc1 (stereo not given) | -5.75* | i | i | i | i
COc1cc(C(C[N+](=O)[O-])c2c(C)cc3ccccn23)ccc1O (stereo not given) | i | i | i | i | i
O=C(O)Cn1ccc2cc(S(=O)(=O)N3CCCCCC3)ccc21 | i | i | i | i | i
CCN(CC)CCNC(=O)c1ccc(NC(=O)Cc2cccc3ccccc23)cc1 | i | i | -7.52* | i | i
Cc1ccccc1NC(=O)c1nn(C)c2c1CS(=O)(=O)c1ccccc1-2 | i | i | i | i | i
CCCN(C(=O)CSCc1c(C)noc1C)c1c(N)n(Cc2ccccc2)c(=O)[nH]c1=O | i | i | i | i | i
COc1cc(/C=C2\C(=N)N3N=C(C)SC3=NC2=O)cc(OC)c1OCCOc1ccccc1C | i | i | i | i | i
SMILES | MrgX1 antag | RGS4 inh | RGS4 act | MrgX1 allo act | MrgX1 ag
CCCCCCc1cc2cc(-c3nnc(-c4ccccc4OC)o3)c(=O)oc2cc1O | i | i | i | i | i
CC1Cc2ccccc2N1C(=O)c1ccc(N2CCCC2)c([N+](=O)[O-])c1 (stereo not given) | i | i | i | i | i
Cc1nn(CCCC(=O)NCc2ccc(F)cc2)c(=O)c2nccn12 | -5.52* | i | i | i | i
C#CCOCCOCCOCCNc1nc(N2CCN(C(=O)CCCCCCCCCCNC(=O)[C@H]([C@@H](C)CC)n3cc(CCCCN=C(N)N)nn3)CC2)nc(N2CCN(C(=O)CCCCCCCCCCNC(=O)[C@@H]([C@H](C)O)n3cc(C)nn3)CC2)n1 | i | nt | nt | i | i
Cc1cccc(OC(=O)Cn2c(C(F)(F)F)nc3ccccc32)c1 | i | i | i | i | i
Cc1ccc(C(C(=O)NC2CCCC2)N(Cc2ccccc2)C(=O)c2csnn2)o1 (stereo not given) | i | i | i | i | i
CN(c1cccc(NC(=O)Nc2cccc(Cl)c2)c1)S(C)(=O)=O | -5.23* | i | i | i | i
COc1ccccc1OCCOc1ccc(/C=C2\C(=N)N3N=C(S(C)(=O)=O)SC3=NC2=O)cc1 | i | i | i | i | i
CCc1nc(Nc2ccccc2F)c2oc3ccccc3c2n1 | i | i | i | 8.41* | i
